Activity calls are given as the source filed them. The calls are words filed in the database; no cut-off is given here.
Key:
[1] = Clearance in Wistar rat at 10 mg/kg, iv by HPLC-MS/MS analysis; type: ADME, organism-based; details: in vivo
Outline: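 Male Wistar Crl:WI (Han) rats, n = 4, given a single 5-min i.v. infusion. BI 6727 measured in EDTA plasma at various times after the infusion started, by HPLC-MS/MS with internal standard. Parameters came from noncompartmental analysis. Terminal half-life was taken from the last two time points after i.v. dosing.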

THP-1 = experiment: Antimitotic activity against human THP-1 cells assessed as inhibition of cell proliferation incubated for 72 hrs by Alamar blue based fluorescence spectrophotometric analysis; type: functional; details: THP-1, 72 h
Outline: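 Cancer cell lines were cultured per supplier instructions and exposed to various inhibitor concentrations for 72 h. Growth was read as Alamar blue conversion by fluorescence. EC50 (50% growth inhibition) was extrapolated from the dose-response curve fit.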

NCI-H460 [2] = experiment: Antimitotic activity against human NCI-H460 cells assessed as histone H3 phosphoserine 10 level at 100 nmol/L incubated for 24 hrs by immunofluorescence analysis; type: functional, cell-based
Outline: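 NCI-H460 cells on chamber slides were treated next day for 24 h with inhibitor or 0.1% DMSO vehicle. They were fixed and permeabilized with 4% formaldehyde/Triton X-100 for 5 min at RT, then stained with anti-tubulin and anti-phospho-Ser10 histone H3 (1:500 in PBS/2% BSA) plus DAPI 0.05 µg/mL. Imaged by fluorescence microscopy.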

NCI-H460 [3] = experiment: Antimitotic activity against human NCI-H460 cells assessed as cell cycle block in G2-M phase measuring by accumulation of 4N DNA content at 100 nmol/L incubated for 24 hrs by PI staining based flow cytometric analysis; type: functional
Outline: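 Log-phase NCI-H460 cells were treated with 0.1% DMSO or inhibitor (dose series for 24 h; 100 nmol/L time course at 0, 24, 48, 72 h). Cells were fixed in 80% ethanol, permeabilized with 0.25% Triton X-100 for 5 min, then given 0.1% RNase plus 10 µg/mL propidium iodide for 20 min at RT. DNA content was read by flow cytometry.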

NCI-H460 [4] = experiment: Induction of apoptosis in human NCI-H460 cells assessed as cleaved PRAP fragment level at 100 nmol/L incubated for 24 hrs by westernblot analysis; type: functional, cell-based
Outline: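 Exponentially growing NCI-H460 cells treated with compound or DMSO control for 24 or 48 h, then harvested. Cleaved PARP fragment detected by Western blot.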

[5] = AUC (0 to infinity) in Wistar rat at 10 mg/kg, iv by HPLC-MS/MS analysis; type: ADME, organism-based; details: in vivo
Outline: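 Single i.v. dose: male Wistar rats (n=4) by 5-min infusion, female nude mice (n=3). EDTA plasma was sampled at various times and extracted with internal standard, NaOH, methanol/formic acid and acetonitrile. Analysis by LC-MS/MS (ESI+, C18, ammonium acetate pH 4.0/acetonitrile gradient). Noncompartmental parameters; AUC by trapezoidal rule.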

[6] = Cmax in Wistar rat at 30 mg/kg, po by HPLC-MS/MS analysis; type: ADME, organism-based; details: in vivo
Outline: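 Single oral gavage of BI 6727 suspended in 0.5% hydroxyethyl-cellulose (10 mL/kg) to female nude mice or male Wistar rats. EDTA plasma levels measured over time by HPLC-MS/MS with internal standard. AUC0-24 by trapezoidal rule. Parameters from noncompartmental analysis.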

[7] = Clearance in BomTac:NMRI-Foxn1nu mouse at 35 mg/kg, iv by HPLC-MS/MS analysis; type: ADME, organism-based; details: in vivo
Outline: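 Female nude mice, n = 3, single i.v. dose (vehicle 0.1 N HCl diluted with 0.9% NaCl, 10 mL/kg). BI 6727 measured in EDTA plasma at several times by HPLC-MS/MS with internal standard. Parameters came from noncompartmental analysis. Terminal half-life was taken from the last two time points after i.v. dosing.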

[8] = AUC (0-24hrs) in BomTac:NMRI-Foxn1nu mouse at 50 mg/kg, po by HPLC-MS/MS analysis; type: ADME, organism-based; details: in vivo
Outline: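 Single oral dose to female nude mice or male Wistar rats. EDTA plasma was collected over 24 h and quantified by LC-MS/MS after extraction with internal standard. AUC0-24 was calculated from the concentration-time profile by the trapezoidal rule using noncompartmental analysis.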

HCT-116 [9] = experiment: Antitumor activity against human HCT-116 cells xenografted in BomTac:NMRI-Foxn1nu mouse assessed as T/C at 25 mg/kg, iv administered twice a week upto 6 weeks relative to control; type: functional
Outline: (§1)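 Female nude mice bore s.c. HCT 116 (2×10^6 cells), NCI-H460 (1×10^6 cells) or serially transplanted CXB1 tumor pieces. At ~50–100 mm³, mice were randomized into groups of 10 and dosed i.v. (0.1 N HCl/saline) or by gavage (0.5% hydroxyethyl-cellulose) at 10 mL/kg. Calipers read thrice weekly, volume = length×width²×π/6. T/C from median volumes on the last day.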

HCT-116 [10] = experiment: Antitumor activity against human HCT-116 cells xenografted in BomTac:NMRI-Foxn1nu mouse assessed as T/C at 50 mg/kg, po administered once a week upto 6 weeks relative to control; type: functional; outline: as §1
[11] = AUC (0 to 24 hrs) in human NCI-H460 cells xenografted in BomTac:NMRI-Foxn1nu mouse at 70 mg/kg, po administered once a week upto 6 weeks by HPLC-MS/MS analysis; type: ADME, organism-based; details: in vivo, 1008 h
HCT-116 [12] = experiment: Antitumor activity against human HCT-116 cells xenografted in BomTac:NMRI-Foxn1nu mouse assessed as tumor growth delay at 15 mg/kg, iv administered twice a week on consecutive days; type: functional, organism-based; details: time 7.0 day; outline: as §1
HCT-116 [13] = experiment: Antitumor activity against human HCT-116 cells xenografted in BomTac:NMRI-Foxn1nu mouse assessed as tumor regression at 20 mg/kg, iv administered twice a week on consecutive days; type: functional, organism-based; outline: as §1
HCT-116 [14] = experiment: Antitumor activity against human HCT-116 cells xenografted in BomTac:NMRI-Foxn1nu mouse assessed as early apoptosis at 40 mg/kg, iv 24 hrs after administration by tunel staining based immunohistochemistry analysis; type: functional, organism-based
Outline: (§2)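 Female nude mice bore s.c. HCT 116 tumors (~200 mm³) and received a single i.v. 40 mg/kg dose or vehicle (n=3 per group per time). Tumor, small intestine and large intestine were taken at 6, 24 and 48 h. Frozen sections were stained for pSer10 histone H3 (immunoperoxidase) or by TUNEL. Positive area was calculated as % of tumor cell area; Student's t test.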

HCT-116 [15] = experiment: Antitumor activity against human HCT-116 cells xenografted in BomTac:NMRI-Foxn1nu mouse assessed as mitotic index in small intestine at 40 mg/kg, iv; type: functional, organism-based; outline: as §2
HCT-116 [16] = experiment: Antitumor activity against human HCT-116 cells xenografted in BomTac:NMRI-Foxn1nu mouse assessed as mitotic index in large intestine at 40 mg/kg, iv; type: functional, organism-based; outline: as §2
[17] = Drug uptake in human HCT-116 cells xenografted in BomTac:NMRI-Foxn1nu mouse at 35 mg/kg, iv measured after 8 hrs by HPLC-MS/MS analysis; type: ADME, organism-based, Neoplasm; details: tumour (HCT-116 xenograft)
Outline: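 Female nude mice bearing s.c. HCT 116 xenografts (2 × 10⁶ cells), n = 3 per time point, given a single i.v. dose. Tumor, organs and EDTA plasma collected at 1, 8, 24, 48, 96 and 168 h. Tissue extracts and plasma analysed by HPLC-MS/MS. Tissue nmol/mg converted to nmol/L assuming density 1.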

clearance [1]: 0.534 L/h/kg
EC50 (THP-1): 0.036 µM
AUC(0-inf) [5]: 30 µM·h
Cmax [6]: 2.2 µM
clearance [7]: 0.6 L/h/kg
AUC(0-t) [8]: 58 µM·h
AUC [11]: 58 µM·h
concentration at 8 h [17]: 32 µM
SMILES: CC[C@@H]1C(=O)N(C)c2cnc(Nc3ccc(C(=O)N[C@H]4CC[C@H](N5CCN(CC6CC6)CC5)CC4)cc3OC)nc2N1C(C)C [VOLASERTIB]
Activity (NCI-H460 [2]): Active
Activity (NCI-H460 [3]): Active
Activity (NCI-H460 [4]): Active
T/C (HCT-116 [9]): 0.3%
T/C (HCT-116 [10]): 2%
Activity (HCT-116 [12]): Active
Activity (HCT-116 [13]): Active
Activity (HCT-116 [14]): Active
Activity (HCT-116 [15]): inactive
Activity (HCT-116 [16]): inactive

Reference: ChEMBL document CHEMBL5661977, “BI 6727, a Polo-like kinase inhibitor with improved pharmacokinetic profile and broad antitumor activity” (Clin Cancer Res, 2009)
